Experimental data published in PubChem BioAssay.
The other results are listed elsewhere or left out. Unmarked numbers belong to inactive results. The source made the active and inactive calls.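 How the source made its calls, unless noted: active means mean percent activation of the reporter above a cutoff set as the average over tested compounds plus their standard deviation; inactive means the rest.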

Legend:
[1] = target: Oxysterols receptor LXR-beta (Homo sapiens) (UniProt P55055); assay: LXR agonists, Gal4 luciferase reporter, confirmation, counter-screen for hcDAF-12 agonist project, cell-based, luminescence, HEK293, H. contortus campaign (AID 743027); conditions: HEK293 Gal4-LXR tk-luc reporter, 24 h, at 6.8 µM, hits give high values, normalized: DMSO 0%, positive control 100%
Method in brief: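 Assay system: Gal4-LXR and tk-luc reporter transfected HEK293 cells; Compound: 6.8 µM single dose; Times: one-day compound treatment at 37 °C; Technique: One-Glo luciferase luminescence; Read-out basis: % activation relative to DMSO and positive-control wells; Benchmarks: DMSO low control, positive-control high control; Repeats: three replicates per compound.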

[2] = test system: Nuclear hormone receptor DAF-12 (Haemonchus contortus); assay: H. contortus DAF-12 receptor agonists, confirmation, cell-based, luminescence, HEK293, lit1-tk-luc, triplicate (AID 743032;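 active means mean activation across triplicate tests above the threshold derived from the earlier primary screen, cut at about 5.5% in these data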;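 further: 0% = DMSO only wells and 100% = 3 µM Δ7-dafachronic acid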); conditions: HEK293 hcDAF-12 lit1-tk-luc reporter, at 6.8 µM, hits give high values, % of Δ7-dafachronic acid response
[3] = test system: DAF-12 nuclear receptor (Heterodera glycines), GAL4-LBD fusion; assay: H. glycines DAF-12 receptor agonists, confirmation, cell-based, luminescence, HEK293, GAL4-LBD fusion (AID 743050;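 active means mean activation over triplicate wells above the hit cutoff derived from the earlier primary screen, cut at about 11% in these data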;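 further: 0% = DMSO low control and 100% = 2 mM sodium butyrate high control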); conditions: HEK293 GAL4-hgDAF12 luciferase reporter, agonist mode; at 6.8 µM; hits give high values; percent of butyrate response
[4] = target: Oxysterols receptor LXR-beta (Homo sapiens) (UniProt P55055); assay: LXR agonists, Gal4 luciferase reporter, confirmation, counter-screen for hgDAF-12 agonist project, cell-based, luminescence, HEK293, H. glycines campaign (AID 743051;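 active means mean activation of the triplicate above a set limit carried over from the primary screen, none filed active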); conditions: 24 h, at 6.8 µM, hits give high values
Method in brief: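 System: HEK293 cells with Gal4-LXR and tk-luc reporter. Compound dosing: single nominal test compound dose of 6.8 µM. Timing: 3 h cell plating, then 24 h compound exposure at 37 °C. Detection: One-Glo luminescence after 15 min. Read-out basis: percent activation relative to median DMSO and positive-control wells. Benchmarks: DMSO low control, 0.68% final.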

[5] = target: Galanin receptor type 2 (Homo sapiens) (UniProt O43603); assay: GALR2 antagonists, retest of hits, confirmation, cell-based (AID 866; in the data active means inhibition above about 27%;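 further: cells stimulated with galanin at about its EC80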); conditions: GALR2-expressing cells, antagonist mode, at 4 µM, hits give high values
[6] = inhibitors of NFAT-driven beta-lactamase reporter, confirmation, counter-screen for GALR2 antagonist project, CHO NFAT-bla cells, FRET readout (AID 867;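 active means inhibition above the mean inhibition across tested compounds plus 3 SD, cut at about 27% in these data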;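 further: 0% = 500 nM thapsigargin stimulated wells and 100% = unstimulated BSA only wells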); conditions: thapsigargin-stimulated, at 4.2 µM, hits give high values

Chain of Oxysterols receptor LXR-beta (Homo sapiens) (P55055 whole entry, looked up, the tested form may be a part): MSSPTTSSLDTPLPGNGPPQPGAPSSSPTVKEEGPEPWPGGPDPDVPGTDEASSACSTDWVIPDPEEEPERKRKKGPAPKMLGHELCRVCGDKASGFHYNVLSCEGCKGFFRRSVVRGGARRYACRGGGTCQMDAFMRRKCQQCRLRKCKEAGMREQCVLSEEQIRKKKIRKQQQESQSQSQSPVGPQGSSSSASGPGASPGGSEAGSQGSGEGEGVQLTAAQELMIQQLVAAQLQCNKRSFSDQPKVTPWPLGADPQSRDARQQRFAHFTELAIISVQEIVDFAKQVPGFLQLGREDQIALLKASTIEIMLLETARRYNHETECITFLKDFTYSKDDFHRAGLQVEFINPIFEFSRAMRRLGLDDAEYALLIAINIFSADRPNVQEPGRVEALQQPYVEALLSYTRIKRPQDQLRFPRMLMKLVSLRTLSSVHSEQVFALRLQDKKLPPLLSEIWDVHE
Chain of Galanin receptor type 2 (Homo sapiens) (O43603 whole entry, looked up): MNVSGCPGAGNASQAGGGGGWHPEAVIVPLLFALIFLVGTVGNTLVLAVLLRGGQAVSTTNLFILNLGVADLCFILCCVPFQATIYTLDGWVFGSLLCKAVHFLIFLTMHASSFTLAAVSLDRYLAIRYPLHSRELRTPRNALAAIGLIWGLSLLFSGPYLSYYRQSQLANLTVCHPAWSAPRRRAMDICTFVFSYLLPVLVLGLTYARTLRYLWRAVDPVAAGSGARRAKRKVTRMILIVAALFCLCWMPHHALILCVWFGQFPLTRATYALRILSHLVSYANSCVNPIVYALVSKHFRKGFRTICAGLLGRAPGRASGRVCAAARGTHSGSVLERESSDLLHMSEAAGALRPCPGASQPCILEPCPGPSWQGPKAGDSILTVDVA

SMILES	activation [1]	activation [2]	activation [3]	activation [4]	inhibition [5]	inhibition [6]
c1ccc(-c2cc(-c3ccccc3)[nH]n2)cc1	1.43%	15.7% (active)	–	–	–	–
CC(C)C(=O)Nc1ccc2c(c1)oc1ccccc12	0.52%	5.43%	–	–	–	–
O=C(OCC(=O)c1c[nH]c2ccccc12)c1cccc(O)c1	0.27%	7.43% (active)	–	–	–	–
Cc1cnc(NC(=O)c2ccc(Cl)nc2)s1	0.78%	11.4% (active)	–	–	–	–
O=C(NC1CCC1)c1ccc(C#CC2CC2)cn1	–	–	13.4% (active)	0.57%	–	–
COc1ccc2nc(-c3ccccn3)ccc2c1	1.86%	11.8% (active)	16.7% (active)	1.05%	–	–
O=C(Nc1ccn(Cc2ccccc2)n1)c1cccc(F)c1	1.66%	7.02% (active)	15.6% (active)	0.7%	–	–
Cn1c(-c2ccco2)nc2cc3ccccc3cc21	2.33%	17.3% (active)	–	–	32.7% (active)	15.4%
Brc1ccccc1C1N=C(c2ccccc2)NO1 (configuration not stated)	1.08%	11.3% (active)	19.6% (active)	0.87%	–	–
Cc1ccnc(Nc2nc3ccccc3s2)n1	1.72%	18.5% (active)	15% (active)	1.12%	–	–
NC(=O)c1ccccc1N=Cc1ccc2ccccc2c1	0.6%	5.79% (active)	15.7% (active)	0.4%	–	–
Cc1cccc(/C(N)=N/OC(=O)c2ccccc2Cl)c1	2.08%	15.3% (active)	21.4% (active)	1.18%	–	–
O=C(Nc1ccccc1)Nc1nc2ccccc2s1	1.95%	9.44% (active)	20.4% (active)	1.06%	–	–
CC(C)c1ccc(C=NNc2ccc([N+](=O)[O-])cn2)cc1	1.84%	12% (active)	–	–	–	–
O=C(CSC(=S)N1CCCCC1)c1c(F)cccc1F	–	–	13.4% (active)	0.64%	–	–
CCOC(=O)c1cn[nH]c1NC(=S)Nc1ccccc1	1.51%	4.78%	15.6% (active)	1.01%	–	–
Clc1ccc(Nc2ccc3ccccc3n2)cc1	2.07%	15% (active)	28.6% (active)	1.31%	–	–
Oc1ccccc1-c1cc(-c2ccc(Cl)cc2)n[nH]1	1.85%	14.7% (active)	29.5% (active)	1.15%	–	–
O=C(NC(=O)c1ccccc1)Nc1ccccc1O	1.94%	13.2% (active)	19.6% (active)	1.13%	–	–
CC(=O)Nc1cccc(C(=O)OCC(=O)c2ccc3c(c2)OCO3)c1	1.92%	8.03% (active)	16.6% (active)	1.1%	–	–
Cc1ccc(NC(=O)c2cc3ccccc3o2)cc1	1.5%	7.27% (active)	22% (active)	0.74%	–	–
COc1ccc(C2=NN(C(=O)c3ccccc3C(=O)O)C(c3ccccc3O)C2)cc1 (configuration not stated)	0.16%	2.72%	4.93%	0.19%	–	–
O=C(c1cnn(-c2ccc(Cl)cc2)c1)c1ccccc1O	1.48%	7.41% (active)	12.9% (active)	0.81%	–	–
Cc1ccnc(NC(=O)CCNS(=O)(=O)c2ccc(C)c(C)c2)c1	1.16%	5.73% (active)	17.9% (active)	0.55%	–	–
N[C@@H](Cc1ccccc1)C(=O)N1CCC(C(=O)NCC(=O)Nc2ccc(F)cc2)CC1	-0.2%	0.19%	–	–	–	–
Cc1cc(N=Nc2ccc3ccccc3c2)ccc1O	1.85%	8.43% (active)	24.5% (active)	1.16%	–	–
Cc1cc(OCc2cc(C(=O)NCc3cc(C(C)C)no3)no2)cc(C)c1Cl	0.91%	7.69% (active)	20.9% (active)	0.62%	–	–
